The structures appear in SMILES notation.

This note sets out measurements from ChEMBL document CHEMBL1127674, “Enhanced brain delivery of an anti-HIV nucleoside 2'-F-ara-ddI by xanthine oxidase mediated biotransformation” (J Med Chem, 1994).

Data set [1] concerns Mus musculus. Description: Bioavailability in mouse brain after intravenous administration of 105.1 mg/kg of dose. The settings on record: in vivo. It is filed as ADME, organism-based.
The subject of data set [2] is Mus musculus. Description: Bioavailability in mouse brain after oral administration of 100 mg/kg of dose. The settings on record: in vivo. It is filed as ADME, organism-based. The method, boiled down: (§1)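 Single-dose pharmacokinetics in female NIH-Swiss mice given the compound in saline, either intragastrically or iv via tail vein over 30 s. Three mice sampled per time point. Serum or brain homogenate assayed by HPLC-UV at 260 nm. AUC calculated by Lagrange polynomial integration. Bioavailability taken as the ratio of oral to iv AUC.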

Data set [3] has as its system Mus musculus. Description: Bioavailability in mouse serum after intravenous administration of 105.1 mg/kg of dose. In kind it is ADME, organism-based. The settings on record: in vivo.
Data set [4] concerns Mus musculus. In words: Bioavailability in mouse serum after oral administration of 100 mg/kg of dose. It is filed as ADME, organism-based. The note with it: in vivo.
The test system of data set [5] is Mus musculus. In words: Apparent clearance in mice after intravenous administration of 105.1 mg/kg of dose. Further details: dose 105.1 mg/kg, route intravenous. The note with it: in vivo. In kind it is ADME, organism-based.
Data set [6] concerns Mus musculus. Description: Apparent clearance in mice after oral administration of 100 mg/kg of dose. In kind it is ADME, organism-based. The settings on record: in vivo. On the set-up: dose 100 mg/kg, route oral. The method, boiled down: (§2)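 Female NIH-Swiss mice, 24–28 g. Compounds dissolved in physiological saline at 15 mg/mL and given once, either intragastrically or iv via tail vein over 30 s, at 100 or 106.8 mg/kg (equimolar). Three mice per time point, killed by heart puncture under ether. Serum and brain stored at -20 °C. Brain homogenized 1:1 (g:mL) in isotonic phosphate buffer, pH 7.4. Analysis by reversed-phase HPLC with UV at 260 nm and an internal standard. Noncompartmental pharmacokinetics, AUC by Lagrange polynomial integration.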

A short description of data set [7]: Bioavailability after oral administration of 100 mg/kg of dose in mouse. It is filed as ADME, organism-based. The note with it: in vivo. In short, it runs like this:
as §1

Data set [8] is described as follows: Apparent volume of distribution in mice after intravenous administration of 105.1 mg/kg of dose. In kind it is ADME, organism-based. Further details: dose 105.1 mg/kg, route intravenous. The note with it: mouse, in vivo, read-out: Vss.
Data set [9] relates to Mus musculus. Description: Apparent volume of distribution in mice after oral administration of 100 mg/kg of dose. It is filed as ADME, organism-based. Further details: dose 100 mg/kg, route oral. The settings on record: in vivo. The method, boiled down: as §2
Data set [10] can be described thus: Half-life in mouse brain after oral administration of 100 mg/kg of dose. In kind it is ADME, organism-based. Further details: dose 100 mg/kg, route oral. The method, boiled down:
as §2

Data set [11] in a line: Half-life in mouse serum after oral administration of 100 mg/kg of dose. On the set-up: dose 100 mg/kg, route oral. In kind it is ADME, organism-based. The method, boiled down: as §2
Data set [12] is described as follows: Half-life in mouse serum after intravenous administration of 100 mg/kg of dose.
Data set [13] can be described thus: Half-life in mouse brain after intravenous administration of 100 mg/kg of dose.
The test system of data set [14] is Mus musculus. Description: Bioavailability in mouse brain after intravenous administration of equimolar doses of ( 2'F-ara-ddI + 2'F-ara-ddP). In kind it is ADME, organism-based. The note with it: in vivo.
For data set [15], the system named is Mus musculus. In words: Bioavailability in mouse brain after oral administration of equimolar doses of ( 2'F-ara-ddI + 2'F-ara-ddP). It is filed as ADME, organism-based. The note with it: in vivo. The method, boiled down:
as §1

For data set [16], the system named is Mus musculus. In words: Bioavailability in mouse serum after intravenous administration of equimolar doses of ( 2'F-ara-ddI + 2'F-ara-ddP). It is filed as ADME, organism-based. The note with it: in vivo.
In data set [17] the test system is Mus musculus. Description: Bioavailability in mouse serum after oral administration of equimolar doses of ( 2'F-ara-ddI + 2'F-ara-ddP). In kind it is ADME, organism-based. The settings on record: in vivo.
Data set [18] in a line: Evaluated for the maximum serum concentration administered at 1 hour in mice. It is filed as ADME, organism-based. The settings on record: mouse. The method, boiled down: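 Serum drug level in female NIH-Swiss mice after a single intragastric dose in saline, 100 mg/kg for the prodrug or an equimolar dose for the parent. Blood drawn by heart puncture under ether, three mice per time point. Serum analyzed by reversed-phase HPLC with UV at 260 nm; detection limit 50–100 ng/mL. Peak concentration read from the concentration–time profile and given as mean ± SD.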

As a reminder, the bioavailability is dose-corrected exposure relative to a reference, in per cent. A lower bioavailability goes with poor availability. By half-life is commonly meant how long it takes for the measured level to halve. Low readings indicate fast loss, high ones slow loss. With `OCC1CC(F)C(n2cnc3cncnc32)O1` (configuration not stated), the AUC in the data set on Mus musculus [1] worked out at 120 uM L; in the data set with Mus musculus [2], 32.3 uM L; with Mus musculus [3], 252 uM L; with Mus musculus [4], 153 uM L. Further, the CI in the data set with Mus musculus [5] amounted to 29.3 mL/min/kg; in the data set on Mus musculus [6], 48.3 mL/min/kg. In data set [7], this compound gave a bioavailability of 60.7%. Also, in data set [8], the Vd came out at 1.12 L/kg. For the same compound, in the data set with Mus musculus [9], the Vss turned out to be 2.32 L/kg. Moreover, the half-life in data set [10] was 39 min; in [11], 47.4 min; in data set [12], 24 min; in data set [13], 25.2 min.
As a reminder, the Cmax is the peak of the concentration-time curve. Turning to `OCC1CC(F)C(n2cnc3c(O)ncnc32)O1` (configuration not stated), the AUC with Mus musculus [14] stood at 48 uM L; in the data set on Mus musculus [15], 47.9 uM L; in the data set on Mus musculus [16] it was 132 uM L; with Mus musculus [4], 154 uM L; in the data set with Mus musculus [17], 134 uM L. The CI in the data set on Mus musculus [6] is 48 mL/min/kg. In data set [18], this compound gave a Cmax of 48.1 µM. Moreover, the Vss with Mus musculus [9] was found to be 14.5 L/kg. Besides, the half-life in data set [11] was 257 min.
